Measurements from ChEMBL document CHEMBL1122233, “Antihypertensive 9-substituted 1-oxa-4,9-diazaspiro[5.5]undecan-3-ones” (J Med Chem, 1983).
The source made the active and inactive calls. The calls are words filed in the database; no cut-off is given here.

Legend:
Rattus norvegicus [1] = test: (§1) Percentage fall in systolic blood pressure after 3 hours at 50 mg/kg given perorally; assay type: functional, organism-based; design: dose 50 mg/kg; conditions: Artery
Procedure, shortened: (§2)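 Male Okamoto-Aoki spontaneously hypertensive rats, trained, in groups of four matched for mean systolic pressure; five treated groups and one vehicle control run concurrently. Oral dosing in water (solution or suspension, 0.1 mL/10 g) on two consecutive mornings. On day 2, rats were restrained at 30.0 ± 1.0 °C and tail-cuff systolic pressure recorded at 1–4 h; percent fall versus control, 1-tail t test, p ≤ 0.05.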

Rattus norvegicus [2] = test: (§3) Percentage fall in systolic blood pressure after 1 hr at 50 mg/kg given perorally; assay type: functional, organism-based; design: dose 50 mg/kg; conditions: Artery; procedure, shortened: as §2
Rattus norvegicus [3] = test: (§4) Percentage fall in systolic blood pressure after 4 hours at 50 mg/kg given perorally; assay type: functional, organism-based; design: dose 50 mg/kg; conditions: Artery; procedure, shortened: as §2
Rattus norvegicus [4] = test: (§5) Percentage fall in systolic blood pressure after 2 hours at 50 mg/kg given perorally; assay type: functional, organism-based; design: dose 50 mg/kg; conditions: Artery; procedure, shortened: as §2
Rattus norvegicus [5] = test: Percentage fall in systolic blood pressure after 3 hr at 25 mg/kg given perorally; assay type: functional, Artery; conditions: route oral; procedure, shortened: as §2
Rattus norvegicus [6] = test: Percentage fall in systolic blood pressure after 2 hr at 25 mg/kg given perorally; assay type: functional, Artery; conditions: route oral; procedure, shortened: as §2
[7] = biological target: T1, Adrenergic receptor alpha-1 (Rattus norvegicus, UniProt P15823+P23944+P43140); test: Affinity for alpha-1 adrenoceptor of rat cerebral cortex was determined by ligand binding using [3H]prazosin.; assay type: tissue-based
T1 sequence (P15823 whole entry): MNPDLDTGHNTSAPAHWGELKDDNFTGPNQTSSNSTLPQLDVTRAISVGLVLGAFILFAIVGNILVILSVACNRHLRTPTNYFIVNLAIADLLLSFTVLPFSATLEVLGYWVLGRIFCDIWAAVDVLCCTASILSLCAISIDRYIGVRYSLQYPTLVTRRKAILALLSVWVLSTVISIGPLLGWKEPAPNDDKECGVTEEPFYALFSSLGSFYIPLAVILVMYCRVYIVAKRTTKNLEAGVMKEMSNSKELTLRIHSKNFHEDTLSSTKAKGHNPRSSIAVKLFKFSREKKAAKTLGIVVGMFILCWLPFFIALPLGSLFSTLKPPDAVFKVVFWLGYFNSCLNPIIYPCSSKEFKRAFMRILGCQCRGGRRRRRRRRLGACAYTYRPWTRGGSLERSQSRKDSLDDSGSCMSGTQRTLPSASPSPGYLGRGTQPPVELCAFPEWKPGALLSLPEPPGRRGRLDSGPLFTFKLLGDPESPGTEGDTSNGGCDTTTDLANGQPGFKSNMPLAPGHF
T1 sequence (P23944 whole entry): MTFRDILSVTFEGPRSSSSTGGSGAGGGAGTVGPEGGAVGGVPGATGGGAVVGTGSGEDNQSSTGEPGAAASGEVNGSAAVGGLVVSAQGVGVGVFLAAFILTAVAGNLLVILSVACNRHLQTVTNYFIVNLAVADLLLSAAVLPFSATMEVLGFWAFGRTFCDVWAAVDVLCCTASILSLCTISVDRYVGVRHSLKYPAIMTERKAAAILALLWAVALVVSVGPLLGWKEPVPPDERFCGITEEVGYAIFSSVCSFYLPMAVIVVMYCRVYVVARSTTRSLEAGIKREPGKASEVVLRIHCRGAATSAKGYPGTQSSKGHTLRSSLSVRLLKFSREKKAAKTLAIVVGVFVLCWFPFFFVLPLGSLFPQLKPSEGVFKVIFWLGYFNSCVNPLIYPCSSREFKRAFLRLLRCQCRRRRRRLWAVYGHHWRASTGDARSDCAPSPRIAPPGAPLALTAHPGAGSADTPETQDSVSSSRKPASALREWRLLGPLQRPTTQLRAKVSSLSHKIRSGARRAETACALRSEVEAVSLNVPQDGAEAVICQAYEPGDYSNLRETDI
T1 sequence (P43140 whole entry): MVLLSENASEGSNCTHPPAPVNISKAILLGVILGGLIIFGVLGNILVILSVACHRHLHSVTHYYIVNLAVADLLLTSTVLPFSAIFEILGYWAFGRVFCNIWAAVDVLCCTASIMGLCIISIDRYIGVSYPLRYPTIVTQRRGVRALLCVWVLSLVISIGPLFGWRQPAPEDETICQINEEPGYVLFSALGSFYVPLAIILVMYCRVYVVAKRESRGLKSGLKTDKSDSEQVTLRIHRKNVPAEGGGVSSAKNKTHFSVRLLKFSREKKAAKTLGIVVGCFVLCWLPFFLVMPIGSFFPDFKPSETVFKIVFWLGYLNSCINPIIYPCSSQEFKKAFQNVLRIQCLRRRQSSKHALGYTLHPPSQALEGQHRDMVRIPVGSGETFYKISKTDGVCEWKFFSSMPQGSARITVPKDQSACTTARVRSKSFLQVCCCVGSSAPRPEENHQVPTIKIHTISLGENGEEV
Procedure, shortened: (§6)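 Washed rat cerebral cortex membranes (homogenised in 50 mM Tris-HCl pH 7.8, pelleted at 48000g, washed 3 times) at 2.5 mg/mL protein. […] Ice-cold buffer stop, then filtration. Nonspecific binding defined with 200 μmol norepinephrine. KI from IC50 by Cheng-Prusoff, given as negative log.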

Rattus norvegicus [8] = test: (§7) Percentage fall in systolic blood pressure after 1 hr at 12.5 mg/kg given perorally; assay type: functional, organism-based; design: dose 12.5 mg/kg; conditions: Artery; procedure, shortened: as §2
[9] = biological target: T2, Adrenergic receptor alpha-2 (Rattus norvegicus, UniProt P22086+P19328+P22909); test: Affinity for alpha-2 adrenergic receptor of rat cerebral cortex was determined by ligand binding using [3H]yohimbine.; assay type: tissue-based; procedure, shortened: as §6
T2 sequence (P22086 whole entry): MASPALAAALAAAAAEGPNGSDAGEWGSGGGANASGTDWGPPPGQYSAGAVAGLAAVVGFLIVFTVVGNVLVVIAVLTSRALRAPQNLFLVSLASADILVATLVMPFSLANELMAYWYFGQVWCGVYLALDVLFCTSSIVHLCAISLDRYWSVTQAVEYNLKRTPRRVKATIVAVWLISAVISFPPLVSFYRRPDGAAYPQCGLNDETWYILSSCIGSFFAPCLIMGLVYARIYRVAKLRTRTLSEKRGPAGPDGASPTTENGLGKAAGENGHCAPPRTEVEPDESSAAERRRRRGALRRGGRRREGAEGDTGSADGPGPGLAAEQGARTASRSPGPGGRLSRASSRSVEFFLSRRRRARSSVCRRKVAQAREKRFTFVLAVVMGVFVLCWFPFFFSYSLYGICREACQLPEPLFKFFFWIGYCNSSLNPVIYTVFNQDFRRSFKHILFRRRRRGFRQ
T2 sequence (P19328 whole entry): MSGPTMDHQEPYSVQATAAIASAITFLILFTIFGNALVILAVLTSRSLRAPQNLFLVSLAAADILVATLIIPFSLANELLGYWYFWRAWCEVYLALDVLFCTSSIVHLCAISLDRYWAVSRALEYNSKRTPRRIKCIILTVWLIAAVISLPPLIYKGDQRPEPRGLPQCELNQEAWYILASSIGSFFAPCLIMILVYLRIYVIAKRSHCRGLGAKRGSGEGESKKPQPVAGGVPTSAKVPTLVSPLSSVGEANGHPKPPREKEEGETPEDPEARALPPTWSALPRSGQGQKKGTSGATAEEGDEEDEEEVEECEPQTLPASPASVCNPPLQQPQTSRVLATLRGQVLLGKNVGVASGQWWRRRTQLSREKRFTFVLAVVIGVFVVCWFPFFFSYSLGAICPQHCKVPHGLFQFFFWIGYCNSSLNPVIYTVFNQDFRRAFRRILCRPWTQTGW
T2 sequence (P22909 whole entry): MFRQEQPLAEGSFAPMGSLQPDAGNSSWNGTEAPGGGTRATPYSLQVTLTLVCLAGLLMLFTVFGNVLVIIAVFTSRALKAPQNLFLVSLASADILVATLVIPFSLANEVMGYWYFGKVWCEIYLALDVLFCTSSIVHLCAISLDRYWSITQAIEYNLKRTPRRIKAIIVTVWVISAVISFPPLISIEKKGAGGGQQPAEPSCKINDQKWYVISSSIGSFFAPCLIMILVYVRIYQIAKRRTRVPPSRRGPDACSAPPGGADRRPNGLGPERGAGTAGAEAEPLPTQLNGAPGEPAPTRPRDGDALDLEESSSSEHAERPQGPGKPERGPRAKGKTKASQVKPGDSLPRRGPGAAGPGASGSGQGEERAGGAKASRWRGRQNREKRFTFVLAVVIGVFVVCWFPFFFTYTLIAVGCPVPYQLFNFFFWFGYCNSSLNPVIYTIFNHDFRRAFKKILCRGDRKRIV

Rattus norvegicus [10] = test: Percentage fall in systolic blood pressure after 2 hr at 12.5 mg/kg given perorally; assay type: functional, organism-based; design: dose 12.5 mg/kg; conditions: Artery; procedure, shortened: as §2
Rattus norvegicus [11] = test: Percentage fall in systolic blood pressure after 1 hr at 25 mg/kg given perorally; assay type: functional, Artery; conditions: route oral; procedure, shortened: as §2
Rattus norvegicus [12] = test: (§8) Percentage fall in systolic blood pressure after 4 hr at 25 mg/kg given perorally; assay type: functional, Artery; conditions: route oral; procedure, shortened: as §2
Rattus norvegicus [13] = test: Percentage fall in systolic blood pressure after 4 hr at 12.5 mg/kg given perorally; assay type: functional, organism-based; design: dose 12.5 mg/kg; conditions: Artery; procedure, shortened: as §2
Rattus norvegicus [14] = test: Percentage fall in systolic blood pressure after 3 hr at 12.5 mg/kg given perorally; assay type: functional, organism-based; design: dose 12.5 mg/kg; conditions: Artery; procedure, shortened: as §2
Rattus norvegicus [15] = test: as §7; assay type: functional, Artery; conditions: route oral
Procedure, shortened: (§9)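 Male Okamoto-Aoki SHR, four per group, with a concurrent vehicle control group. Oral dosing in water (0.1 mL/10 g) on two consecutive mornings. After the day-2 dose, rats were restrained in a 30 °C chamber. Tail-cuff systolic pressure was taken at 1-4 h from four traces per rat. Result is % decrease versus control mean, by 1-tailed t test, p ≤ 0.05.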

Rattus norvegicus [16] = test: Percentage fall in systolic blood pressure after 3 hours at 12.5 mg/kg given perorally; assay type: functional, organism-based; design: dose 12.5 mg/kg; conditions: Artery; procedure, shortened: as §9
Rattus norvegicus [17] = test: Percentage fall in systolic blood pressure after 4 hours at 12.5 mg/kg given perorally; assay type: functional, organism-based; design: dose 12.5 mg/kg; conditions: Artery; procedure, shortened: as §9
Rattus norvegicus [18] = test: as §4; assay type: functional, Artery; conditions: route oral; procedure, shortened: as §9
Rattus norvegicus [19] = test: as §3; assay type: functional, Artery; conditions: route oral; procedure, shortened: as §9
Rattus norvegicus [20] = test: (§10) Percentage fall in systolic blood pressure after 2 hours at 12.5 mg/kg given perorally; assay type: functional, Artery; conditions: route oral; procedure, shortened: as §9
Rattus norvegicus [21] = test: as §1; assay type: functional, Artery; conditions: route oral; procedure, shortened: as §9
Rattus norvegicus [22] = test: as §5; assay type: functional, Artery; conditions: route oral; procedure, shortened: as §9
Rattus norvegicus [23] = test: as §10; assay type: functional, organism-based; design: dose 12.5 mg/kg; conditions: Artery; procedure, shortened: as §9
Rattus norvegicus [24] = test: as §8; assay type: functional, organism-based; design: dose 25 mg/kg; conditions: Artery; procedure, shortened: as §2

## O=C1COC2(CCN(CC(O)C3COc4ccccc4O3)CC2)C(c2ccccc2)N1 (stereo unspecified)
Rattus norvegicus [1]
  Decrease in SBP: Not significant
Rattus norvegicus [2]
  Decrease in SBP: Not significant
Rattus norvegicus [3]
  Decrease in SBP: Not significant
Rattus norvegicus [4]
  Decrease in SBP: Not significant

## O=C(NC1CCN(CCc2c[nH]c3ccccc23)CC1)c1ccccc1 [INDORAMIN]
Rattus norvegicus [5]
  Decrease in SBP: 34%
Rattus norvegicus [6]
  Decrease in SBP: 28%
[7]
  -Log Ki: 7.61
Rattus norvegicus [8]
  Decrease in SBP: inactive
[9]
  -Log Ki: 4.92
Rattus norvegicus [10]
  Decrease in SBP: inactive
Rattus norvegicus [11]
  Decrease in SBP: 27%
Rattus norvegicus [12]
  Decrease in SBP: 30%
Rattus norvegicus [13]
  Decrease in SBP: inactive
Rattus norvegicus [14]
  Decrease in SBP: inactive

## CCC1NC(=O)COC12CCN(CCc1c[nH]c3ccccc13)CC2 (stereo unspecified)
Rattus norvegicus [15]
  Decrease in SBP: 21%
Rattus norvegicus [16]
  Decrease in SBP: Not significant
Rattus norvegicus [17]
  Decrease in SBP: Not significant
Rattus norvegicus [18]
  Decrease in SBP: 43%
Rattus norvegicus [19]
  Decrease in SBP: 40%
Rattus norvegicus [20]
  Decrease in SBP: 25%
Rattus norvegicus [21]
  Decrease in SBP: 41%
Rattus norvegicus [22]
  Decrease in SBP: 54%

## O=C1COC2(CCN(CCc3c[nH]c4ccccc34)CC2)CN1c1ccccc1
Rattus norvegicus [15]
  Decrease in SBP: 19%
Rattus norvegicus [16]
  Decrease in SBP: Not significant
Rattus norvegicus [17]
  Decrease in SBP: Not significant
Rattus norvegicus [18]
  Decrease in SBP: 40%
Rattus norvegicus [19]
  Decrease in SBP: 45%
Rattus norvegicus [23]
  Decrease in SBP: Not significant
Rattus norvegicus [21]
  Decrease in SBP: 45%
Rattus norvegicus [22]
  Decrease in SBP: 59%

## CN1CC2(CCN(CC(O)C3COc4ccccc4O3)CC2)OCC1=O (stereo in doubt; 60)
Rattus norvegicus [24]
  Decrease in SBP: Not significant
